Measured values reported in publication PMC4277207 (ChemMedChem, 2014).
Entries after “also recorded” stand apart in the source; their conditions may differ. Where two headings read alike, the source gives them in different places.

Experiments:
[1] = test system: D2-like receptor (D2, D3, and D4); assay: [3H]spiperone binding assay, rat striatal; conditions: ratio of Ki values, rat brain preparation
Outline: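 The D2-like assay used [3H]spiperone at 0.2 nM on caudate-putamen membranes at 1.5 mg o.w.w./mL, in agonist-optimised Tris-HCl/KCl/MgCl2/CaCl2 buffer at pH 7.4. Nonspecific binding was set with 1 μM (+)-butaclamol, and KD was 0.4 nM. For two-site curves, the high-affinity Ki is reported. […] Values are means of 3–6 determinations.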

[2] = test system: D1-like receptor (D1 and D5); assay: [3H]SCH 23390 binding assay, rat striatal membranes; conditions: ratio of Ki values, rat brain preparation
human D3 receptor = human D3 receptor (Homo sapiens, UniProt P35462); type: cell-based; conditions: hD3-transfected CHOp cells, mitogenesis; for IC50: read-out: Agonist activity: IC50, mean ± SEM of 3–6 determinations
Sequence of human D3 receptor (P35462 whole entry): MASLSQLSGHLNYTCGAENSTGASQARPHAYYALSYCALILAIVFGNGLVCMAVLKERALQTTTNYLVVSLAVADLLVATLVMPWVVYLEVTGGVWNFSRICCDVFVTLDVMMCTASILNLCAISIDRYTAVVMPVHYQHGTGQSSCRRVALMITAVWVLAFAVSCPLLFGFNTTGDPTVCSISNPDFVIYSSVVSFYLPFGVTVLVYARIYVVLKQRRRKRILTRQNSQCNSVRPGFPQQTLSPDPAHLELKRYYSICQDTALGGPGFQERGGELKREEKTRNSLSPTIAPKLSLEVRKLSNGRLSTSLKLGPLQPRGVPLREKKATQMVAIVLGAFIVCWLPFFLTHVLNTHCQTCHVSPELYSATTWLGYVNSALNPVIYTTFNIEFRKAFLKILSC

[3] = type: in vitro ADME

Selectivity D2-like/D3 [1] | Selectivity D1-like/D3 [2] | % of Stimulation compared to Quinpirole as the standard agonist (human D3 receptor) [%] | IC50 (human D3 receptor) [nM] | t1/2 in human liver microsomes [3] [h] | Percentage remaining of compounds in human liver microsomes ([3]; 0 h) [%] | Percentage remaining of compounds in human liver microsomes ([3]; 5 min) [%] | Percentage remaining of compounds in human liver microsomes ([3]; 10 min) [%] | Percentage remaining of compounds in human liver microsomes ([3]; 0.25 h) [%] | Percentage remaining of compounds in human liver microsomes ([3]; 0.5 h) [%] | Percentage remaining of compounds in human liver microsomes ([3]; 1 h) [%] | Compound | functional activity at the human D3 receptor (agonist character) (human D3 receptor)
12,836 | 84,474 | 100 | 18 ± 2.7 | >1 | 100 | 99.7 | 98.5 | 92.5 | 83.0 | 74.1 | CCCN(CC[C@]1(O)C[C@@H](NC(=O)c2cccc(OC)c2)C1)[C@H]1CCc2nc(N)sc2C1 (relative stereo) [Compound 21, N-(cis-3-(2-(((S)-2-Amino-4,5,6,7-tetrahydrobenzo[d]thiazol-6-yl)(propyl)amino)-ethyl)-3-hydroxycyclobutyl)-3-methoxybenzamide] | full D3 agonists
29,800 | 28,300 | 100 | 19 ± 1.5 | >1 | 100 | 96.6 | 99.2 | 99.0 | 90.0 | 65.5 | CCCN(CC[C@]1(O)C[C@@H](NC(=O)c2cccc(-c3noc(C)n3)c2)C1)[C@H]1CCc2nc(N)sc2C1 (relative stereo) [Compound 23, N-(cis-3-(2-(((S)-2-amino-4,5,6,7-tetrahydrobenzo[d]thiazol-6-yl)(propyl)amino)-ethyl)-3-hydroxycyclobutyl)-3-(5-methyl-1,2,4-oxadiazol-3-yl)benzamide] | full D3 agonists; also recorded: full agonist
16,272 | 65,581 | 100 | 2 ± 0.34 | – | – | – | – | – | – | – | CCCN(CCC1(O)CC(NC(=O)c2ccc(F)c(Cl)c2)C1)[C@H]1CCc2nc(N)sc2C1 (stereo in doubt) [Compound 18, N-(cis-3-(2-(((S)-2-amino-4,5,6,7-tetrahydrobenzo[d]thiazol-6-yl)(propyl)amino)-ethyl)-3-hydroxycyclobutyl)-3-chloro-4-fluorobenzamide] | full D3 agonists

Compound | Selectivity D2-like/D3 [1] | Selectivity D1-like/D3 [2] | % of Stimulation compared to Quinpirole as the standard agonist (human D3 receptor) [%] | IC50 (human D3 receptor) [nM] | t1/2 in human liver microsomes [3] [h] | Percentage remaining of compounds in human liver microsomes ([3]; 0 h) [%] | Percentage remaining of compounds in human liver microsomes ([3]; 5 min) [%] | Percentage remaining of compounds in human liver microsomes ([3]; 10 min) [%] | Percentage remaining of compounds in human liver microsomes ([3]; 0.25 h) [%] | Percentage remaining of compounds in human liver microsomes ([3]; 0.5 h) [%] | Percentage remaining of compounds in human liver microsomes ([3]; 1 h) [%] | functional activity at the human D3 receptor (agonist character) (human D3 receptor)
CCCN(CCC1(O)CC(NS(=O)(=O)c2ccc(F)c(Cl)c2)C1)[C@H]1CCc2nc(N)sc2C1 (stereo in doubt) [Compound 34, N-(cis-3-(2-(((S)-2-Amino-4,5,6,7-tetrahydrobenzo[d]thiazol-6-yl)(propyl)amino)-ethyl)-3-hydroxycyclobutyl)-3-chloro-4-fluorobenzenesulfonamide] | 1,052 | 18,217 | 100 | 26 ± 4.1 | – | – | – | – | – | – | – | full D3 agonists
